The values that follow come from ChEMBL document CHEMBL6096700, “Modulation of Mitochondria-Endoplasmic Reticulum Contacts (MERCs) by Small Molecules as a New Strategy for Restoring Lipid Metabolism in an Amyotrophic Lateral Sclerosis Model” (J Med Chem, 2025).

Calls of active or inactive are those of the source. Where a SMILES comes first, the peptide text is derived from it. The star is where a group is joined. Cbz = O=C(OCc1ccccc1)*

Series [1] can be described thus: Modulation of mitochondria-endoplasmic reticulum contacts in human HCT-116 cells expressing MERLIN by BRET assay. The format is functional, cell-based. An outline of the steps:
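MERLIN-HCT116 BRET biosensor cells (RLuc8 donor, mVenus acceptor) seeded at 4500/well for 24 h, then treated with compound overnight. Coelenterazine h 5 μM added for 8 min in the dark, read at RT. BRET = acceptor/donor emission minus RLuc8-only background, with DMSO, RLuc8 and RLuc8-mVenus controls; plates kept if Z'>0.7.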

Series [2] has as its system HCT-116. Kind of series: Cytotoxicity against human HCT-116 cells assessed as cell viability at 1 uM incubated for 24 hrs by MTT assay. The format is toxicity, cell-based. As to conditions: hct-116, 24 h. An outline of the steps:
(§1)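 HCT116 cells grown in phenol red-free McCoy's 5A with 10% FBS and 1% penicillin/streptomycin. Exposed 24 h to compound at 1, 5 or 10 μM. Viability measured by MTT reduction to formazan read by absorbance, expressed as percent of untreated controls. Safety threshold >80% viability. Mean ± SEM of three independent experiments.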

For series [3], the system named is HCT-116. Kind of series: Induction of extracellular NBD-labeled cholesterol uptake in human HCT-116 cells at 1 uM incubated for 24 hrs followed by NBD-labeled cholesterol addition measured after 1 to 3 hrs by fluorescence based assay. The format is functional, cell-based. The following applies: time 25-27 hrs. An outline of the steps: (§2)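 HCT116 cells seeded 24 h at 37 °C, 5% CO2, then treated with compound for 24 h. NBD-cholesterol added for 1 and 3 h. Cells washed three times with PBS, fluorescence read at 469/537 nm, compared with untreated cells. Mean ± SEM of three independent experiments.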

The subject of series [4] is HCT-116. The experiment in a line: Cytotoxicity against human HCT-116 cells assessed as cell viability at 5 uM incubated for 24 hrs by MTT assay. It is filed as toxicity, cell-based. As to conditions: hct-116, 24 h. An outline of the steps:
as §1

The test system of series [5] is HCT-116. Kind of series: Induction of extracellular NBD-labeled cholesterol uptake in human HCT-116 cells at 5 uM incubated for 24 hrs followed by NBD-labeled cholesterol addition measured after 3 hrs by fluorescence based assay. The format is functional, cell-based. As to conditions: time 27.0 hrs. An outline of the steps:
as §2

In series [6] the test system is Lymphoblastoid cell. The experiment in a line: Induction of extracellular NBD-labeled cholesterol uptake in patient-derived Sporadic ALS lymphoblastoid cells at 5 uM incubated for 24 hrs followed by NBD-labeled cholesterol addition measured after 1 hr by fluorescence based assay. It is filed as functional. The following applies: Homo sapiens, time 25.0 hrs.
Series [7] concerns Lymphoblastoid cell. Kind of series: Induction of extracellular NBD-labeled cholesterol uptake in patient-derived C9orf72-mutated familial ALS lymphoblastoid cells at 5 uM incubated for 24 hrs followed by NBD-labeled cholesterol addition measured after 1 hr by fluorescence based assay. The format is functional. The following applies: Homo sapiens, time 25.0 hrs.
The test system of series [8] is Lymphoblastoid cell. Kind of series: Induction of extracellular NBD-labeled cholesterol uptake in patient-derived SOD1 ALS lymphoblastoid cells at 5 uM incubated for 24 hrs followed by NBD-labeled cholesterol addition measured after 1 hr by fluorescence based assay. As to conditions: Homo sapiens, time 25.0 hrs. The format is functional.
Series [9] relates to Lymphoblastoid cell. The experiment in a line: Induction of cholesteryl ester formation in patient-derived lymphoblastoid cells at 5 uM incubated for 24 hrs by Amplex assay. The format is functional, cell-based. The following applies: Homo sapiens. An outline of the steps: (§3)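 Control and sporadic ALS lymphoblastoid cells treated 24 h with compound at 5 μM or vehicle. Lipids extracted from equal cell amounts with chloroform:methanol 2:1 (v/v). Organic phase dried, resuspended in assay buffer, and cholesteryl esters quantified with the Amplex cholesterol kit. Individual values reported.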

For series [10], the system named is Lymphoblastoid cell. The experiment in a line: Induction of lipid droplet formation in patient-derived lymphoblastoid cells at 5 uM incubated for 24 hrs by LipidTOX Green/DAPI staining based analysis. As to conditions: Homo sapiens. It is filed as functional. An outline of the steps: (§4)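 Control and sporadic ALS lymphoblastoid cells treated 24 h with compound at 5 μM or vehicle, fixed in 4% PFA, washed in PBS. Lipid droplets stained 2 h with LipidTOX Green, nuclei with DAPI. Confocal imaging and image-based quantification of >100 cells per condition; mean ± SEM.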

Series [11] deals with Lymphoblastoid cell. Kind of series: Induction of cholesteryl ester formation in patient-derived Sporadic ALS lymphoblastoid cells at 5 uM incubated for 24 hrs by Amplex assay. As to conditions: Homo sapiens. It is filed as functional, cell-based. An outline of the steps: as §3
For series [12], the system named is Lymphoblastoid cell. The experiment in a line: Induction of lipid droplet formation in patient-derived Sporadic ALS lymphoblastoid cells at 5 uM incubated for 24 hrs by LipidTOX Green/DAPI staining based analysis. The format is functional. The following applies: Homo sapiens. An outline of the steps:
as §4

Series [13] has as its system Lymphoblastoid cell. Kind of series: Induction of extracellular NBD-labeled cholesterol uptake in patient-derived Sporadic ALS lymphoblastoid cells at 5 uM incubated for 24 hrs followed by NBD-labeled cholesterol addition measured after 1 hr in presence of SSO by fluorescence based assay. As to conditions: Homo sapiens, time 25.0 hrs. It is filed as functional. An outline of the steps:
(§5)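 Lymphoblastoid lines from controls (C100, C112) and sporadic ALS patients (E2, E4) treated 24 h with compound at 5 μM. BLT1, SSO or EZE (10 μM) added 15 min before NBD-cholesterol, which was left for 1 h. Cells washed three times with PBS, fluorescence read at 469/537 nm. Run in triplicate; mean ± SEM.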

Series [14] deals with Lymphoblastoid cell. Kind of series: Induction of extracellular NBD-labeled cholesterol uptake in patient-derived Sporadic ALS lymphoblastoid cells at 5 uM incubated for 24 hrs followed by NBD-labeled cholesterol addition measured after 1 hr in presence of EZE by fluorescence based assay. The format is functional. The following applies: Homo sapiens, time 25.0 hrs. An outline of the steps: as §5

The test system of series [15] is Lymphoblastoid cell. The experiment in a line: Induction of extracellular NBD-labeled cholesterol uptake in patient-derived Sporadic ALS lymphoblastoid cells at 5 uM incubated for 24 hrs followed by NBD-labeled cholesterol addition measured after 1 hr in presence of […] by fluorescence based assay. The format is functional. The following applies: Homo sapiens, time 25.0 hrs. An outline of the steps:
as §5

For series [16], the system named is Lymphoblastoid cell. Kind of series: Induction of extracellular NBD-labeled cholesterol uptake in patient-derived lymphoblastoid cells at 5 uM incubated for 24 hrs followed by NBD-labeled cholesterol addition measured after 1 hr in presence of SSO by fluorescence based assay. The format is functional. As to conditions: Homo sapiens, time 25.0 hrs.
Series [17] concerns Lymphoblastoid cell. The experiment in a line: Induction of extracellular NBD-labeled cholesterol uptake in patient-derived lymphoblastoid cells at 5 uM incubated for 24 hrs followed by NBD-labeled cholesterol addition measured after 1 hr in presence of EZE by fluorescence based assay. It is filed as functional. As to conditions: Homo sapiens, time 25.0 hrs.
Series [18] deals with Lymphoblastoid cell. Kind of series: Induction of extracellular NBD-labeled cholesterol uptake in patient-derived lymphoblastoid cells at 5 uM incubated for 24 hrs followed by NBD-labeled cholesterol addition measured after 1 hr in presence of […] by fluorescence based assay. It is filed as functional. The following applies: Homo sapiens, time 25.0 hrs.
Series [19] concerns Lymphoblastoid cell. The experiment in a line: Improvement in spare respiratory capacity in patient-derived Sporadic ALS lymphoblastoid cells at 5 uM incubated for 24 hrs by Seahorse XF analysis. It is filed as functional, cell-based. The following applies: Homo sapiens. An outline of the steps: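 Control and sALS lymphoblasts plated at 200,000 cells/well on poly-L-lysine and cultured 24 h ± compound (5 μM). Then moved to bicarbonate-free DMEM with 2 mM glutamine, 5 mM glucose, 2% FBS, 1 mM pyruvate and 5 mM HEPES pH 7.4, 1 h without CO2. Seahorse Mito Stress OCR: basal, oligomycin 1 μM, FCCP 3 μM, antimycin/rotenone 2.5 μM each. Four replicates, mean ± SEM.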

Series [20] concerns Lymphoblastoid cell. Kind of series: Modulation of mitochondria-endoplasmic reticulum contacts in patient-derived Sporadic ALS lymphoblastoid cells at 5 uM incubated for 24 hrs by Seahorse XF analysis. It is filed as functional, cell-based. As to conditions: Homo sapiens.
Series [21] deals with HCT-116. Kind of series: Modulation of mitochondria-endoplasmic reticulum contacts in human HCT-116 cells at 25 uM incubated for 1 hr by TEM analysis. The format is functional, cell-based.
Series [22] concerns Lymphoblastoid cell. The experiment in a line: Induction of lipid droplet formation in patient-derived Sporadic ALS lymphoblastoid cells at 5 uM incubated for 24 hrs by TEM analysis. It is filed as functional, cell-based. The following applies: Homo sapiens. An outline of the steps: (§6)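 Control and sporadic ALS lymphoblasts with or without compound (5 μM, 24 h) were fixed 4 h at 4 °C in 4% paraformaldehyde/2.5% glutaraldehyde in 0.1 M phosphate pH 7.3. Postfixed in osmium tetroxide/potassium ferrocyanide, acetone-dehydrated, Spurr-embedded. 60 nm sections stained with lead citrate and imaged by TEM at 80 kV.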

In series [23] the test system is Lymphoblastoid cell. Kind of series: Restoration of mitochondrial cristae structure in patient-derived Sporadic ALS lymphoblastoid cells at 5 uM incubated for 24 hrs by TEM analysis. It is filed as functional, cell-based. As to conditions: Homo sapiens. An outline of the steps:
as §6

Series [24] in a line: Permeability of compound incubated for 2.5 hrs by PAMPA. The format is ADME. An outline of the steps: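 PAMPA-BBB: compounds in PBS/EtOH 70:30, pH 7.4, placed in a donor plate over a filter coated with porcine brain lipid in dodecane (20 mg/mL), with phosphate-buffer acceptor. Incubated 2 h 30 min at RT. Acceptor concentration read by absorbance at 2–5 wavelengths, three wells, two runs (mean ± SD). Ten reference drugs; CNS+ if Pe >4.4 × 10–6 cm s–1.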

As for `O=C(Nc1ccc([N+](=O)[O-])cc1Cl)c1cc(Cl)ccc1O` [NICLOSAMIDE], in [1], the EC50 is 5.68 µM. Besides, in the series with HCT-116 [2], the Activity entry is reported as “Non-toxic”. Further, in the series with HCT-116 [3], the outcome was inactive.

As to `O=C(Nc1ccccc1)c1cc(Cl)ccc1O`, the Activity result with HCT-116 [2] is “Non-toxic”; in the series with HCT-116 [4], “Non-toxic”; in the series with Lymphoblastoid cell [15] it was “Not active; The Result Suggests That Cell Surface Hdl Scavenger Receptor B, Type 1 (Sr-B1) May Be Involved In Mechanism Of Action”; with Lymphoblastoid cell [18] it was “Not active; The Result Suggests That Cell Surface Hdl Scavenger Receptor B, Type 1 (Sr-B1) May Be Involved In Mechanism Of Action”. In addition, the outcome in the series on HCT-116 [3] and in the series on Lymphoblastoid cell [8] was inactive. Moreover, the outcome with HCT-116 [5], in the series with Lymphoblastoid cell [6], in the series on Lymphoblastoid cell [7], in the series with Lymphoblastoid cell [9], in the series on Lymphoblastoid cell [10] and with Lymphoblastoid cell [11] was Active. Further, the result in the series on Lymphoblastoid cell [12], in the series on Lymphoblastoid cell [13], with Lymphoblastoid cell [14], in the series with Lymphoblastoid cell [16], with Lymphoblastoid cell [17] and in the series with Lymphoblastoid cell [19] was Active. Also, the result with Lymphoblastoid cell [20], in the series with HCT-116 [21], in the series on Lymphoblastoid cell [22] and in the series on Lymphoblastoid cell [23] was Active. In series [24], the permeability entry is “Permeable”.

Consider `O=C(Nc1cccc([N+](=O)[O-])c1)c1cc(Cl)ccc1O`, for which, in [1], the EC50 was found to be 8.32 µM. In addition, the Activity result in the series on HCT-116 [2] and in the series on HCT-116 [4] was “Non-toxic” throughout. In addition, the outcome with HCT-116 [3] was inactive. In [24], the permeability result was “Permeable”.

In the case of `O=C(Nc1ccc([N+](=O)[O-])cc1F)c1cc(Cl)ccc1O`, the response in [1] was half-maximal at 5.64 µM (EC50). Further, the Activity entry with HCT-116 [2] is reported as “Non-toxic”. Further, in the series on HCT-116 [3], the outcome was inactive.

On to `O=C(Nc1ccc(F)cc1)c1cc(Cl)ccc1O`, for which, in series [1], a half-maximal response (EC50) required 20.2 µM.

`O=C(Nc1ccc([N+](=O)[O-])cc1Cl)c1cccc2ccccc12` had an EC50 in [1] of 3.34 µM.

`CC(C)C[C@@H](C=O)NC(=O)[C@H](CC(C)C)NC(=O)[C@H](CC(C)C)NC(=O)OCc1ccccc1` [MG-132] (Cbz-Leu-Leu-Leu-aldehyde) showed an EC50 in [1] of 13.7 µM.

Take `CNC(=O)c1ccc(NC(=O)c2cc(Cl)ccc2O)cc1`: in [1], the EC50 is 10.2 µM.

`N#Cc1ccc(NC(=O)c2cc(Cl)ccc2O)cc1` returned an EC50 in series [1] of 9.7 µM. The Activity result with HCT-116 [2] and in the series with HCT-116 [4] was “Non-toxic” throughout. Moreover, in the series on HCT-116 [3], the result was inactive. Also, the permeability entry in [24] is recorded as “Permeable”.

`O=C(Nc1ccc([N+](=O)[O-])cc1)c1cccc2ccccc12` yielded an EC50 in series [1] of 21.7 µM.

In series [1], `O=C(Nc1ccc([N+](=O)[O-])cc1)c1cc(Cl)ccc1O` registered an EC50 of 2.44 µM. Moreover, in the series on HCT-116 [3], the result was inactive. Also, in series [24], the permeability result is “Permeable”.
